Source: PubChem
FXIIa inh 1536: blocks human coagulation factor XIIa protease activity | P00748 | actives 0.3% (n = 220,000) | AID 800 | inhibition, % at 5 µM | purified FXIIa, Boc-QGR-AMC fluorogenic substrate, 2 h; in the data active = inhibition above about 40%;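 note: 0% = enzyme with no compound and 100% = blank without enzyme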
hK5 inh: blocks human kallikrein 5 protease activity | actives 0.59% (n = 210,000) | Q9Y337 | AID 873 | inhibition, % at 5 µM | recombinant hK5, fluorogenic AMC substrate cleavage;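 active = inhibition of 40% or more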;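 note: 0% = enzyme controls without compound and 100% = no-enzyme blanks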
Target sequence (Q9Y337 67-293 limits assumed): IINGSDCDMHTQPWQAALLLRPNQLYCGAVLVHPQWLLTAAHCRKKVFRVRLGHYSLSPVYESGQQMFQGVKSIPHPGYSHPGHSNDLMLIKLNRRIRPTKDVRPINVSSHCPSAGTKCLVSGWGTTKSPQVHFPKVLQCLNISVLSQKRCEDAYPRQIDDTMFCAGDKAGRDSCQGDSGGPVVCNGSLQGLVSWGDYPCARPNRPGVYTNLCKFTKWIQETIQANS
Calpain2 inh: calpain II (pig) inhibition; purified calpain II, fluorogenic peptide substrate, 30 min; inhibition, % at 16 µM; actives 0.37% (n = 220,000);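 active = inhibition above about 50%, limit read from the data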
Furin inhibitor: human furin inhibition. AID 463115. purified furin, fluorogenic substrate cleavage. actives 0.061% (n = 220,000). P09958. inhibition, % at 20 µM or 30 µM; in the data active = inhibition above about 25%
Thrombin inh: thrombin (human) inhibition | alpha-thrombin, Boc-VPR-AMC fluorogenic substrate cleavage | inhibition, % at 5 µM | actives 0.26% (n = 220,000);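 active = inhibition at or above 40%; inactive = inhibition below 40%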;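 note: 0% = enzyme with no compound and 100% = wells without enzyme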
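Test system: human alpha-thrombin; medium: pH 7.5 Tris-saline with Tween 20; times: reaction at room temperature; signal: AMC fluorescence at 355 nm excitation and 460 nm emission; also added: Boc-VPR-AMC substrate, 15 µM final; dosing: one concentration per compound, 5 µM, with 0.2% DMSO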
FXIa inh: inhibitors of human coagulation factor XIa; inhibition, % at 5 µM; P03951; actives 0.14% (n = 220,000); purified FXIa, Boc-Glu-Ala-Arg-AMC fluorogenic substrate;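 active = inhibition of at least 40%; inactive = inhibition below 40%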;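 note: fluorescence of freed AMC excited at 355 nm; 0% = enzyme without compound and 100% = no enzyme blank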
Active calls of the source: *; i = inactive; nt = no result shown. Compounds with a hit are over-represented: about 1.4% of the library has one in this group of screens.

SMILES | FXIIa inh 1536 | hK5 inh | Calpain2 inh | Furin inhibitor | Thrombin inh | FXIa inh
Nc1nc(-c2ccc(F)cc2)cc(C(F)(F)F)n1 | 17 | 4 | -35 | -24 | 0 | 7
COc1cc(OC)cc(C(=O)N2CCN(Cc3ccccc3C(F)(F)F)CC2)c1 | 40* | 12 | 11 | -19 | 7 | 2
Nc1nc(CN2CCCCC2)cs1 | -3 | 62* | 9 | -23 | 104* | -1
COc1cc(C=O)ccc1Oc1nc(Nc2ccc(F)cc2F)nc(N2CCOCC2)n1 | 34 | 63* | -39 | 1 | 10 | 27
CCCCCCCCCCCCCCCC[n+]1ccc(C(N)=O)cc1 | 2 | -12 | 72* | 2 | -2 | -3
COCc1cnc(C)nc1N | 9 | 6 | 15 | -4 | nt | 13
COc1ccc(C(=O)NC(=S)Nc2cccc(Cl)c2N2CCOCC2)cc1[N+](=O)[O-] | 15 | 42* | -10 | -9 | 2 | 8
Cc1ccc2cc(/C=N/NC(=O)c3ccccc3[N+](=O)[O-])c(Cl)nc2c1 | 8 | 1 | -3 | -11 | -9 | -1
CN(C)C(=O)CSC1c2ccccc2C(=O)N1c1ccccc1 (stereo not given) | 11 | 78* | 16 | -18 | 7 | 3
C=CCSc1nc(C)c(CCCC)c(=O)[nH]1 | 5 | nt | -20 | -21 | -8 | 1
Cc1ccc(OC(=O)c2cc(C)nn2C(C)(C)C)cc1 | 5 | 1 | -14 | -31 | -2 | -4
CC(C)(C)NC(=O)NCC1CCCC1NC(=O)NC(C)(C)C (stereo not given) | 9 | 7 | -9 | -12 | 9 | 6
Cc1cc(C)cc(-n2c(C)cc(C(=O)CSc3nnnn3C)c2C)c1 | 12 | 5 | -2 | -10 | 3 | -14
CC(=O)Nc1ccc(NS(=O)(=O)c2ccc(C)cc2)cc1[N+](=O)[O-] | 4 | 47* | 6 | 12 | -5 | -13
COC(=O)c1[nH]c(C)c(/C(O)=C2\C(=O)C(=O)N(CCN(C)C)C2c2cccc(OC)c2OC)c1C (stereo not given) | 44* | 56* | 21 | -1 | 11 | 5
COc1cc(/C=N/NC(=O)c2cccc([N+](=O)[O-])c2)ccc1OCc1ccccc1 | 15 | 2 | 32 | -16 | 1 | 5
COc1ccc(CNc2nc(NCc3ccc(OC)cc3)n(C(C)=O)n2)cc1 | 6 | -3 | -25 | -1 | -1 | -5
CCc1nc2ccccc2c(C(=O)OCC(=O)C(C)(C)C)c1C | 27 | 32 | 11 | 3 | 47* | 29
COc1ccc(/C=C/C(=O)Nc2ccccc2C)cc1S(=O)(=O)N1CCOCC1 | 22 | 18 | 4 | 0 | 8 | 8
COc1ccc(C(=O)N/N=C/c2cc3ccccc3[nH]c2=O)cc1 | 60* | 21 | i | -12 | 34 | 52*
O=[N+]([O-])c1cc(S(=O)(=O)N2CCCCCC2)ccc1Cl | 20 | 20 | 18 | -8 | 4 | 13
CC(C)C(=O)n1nc(-c2cccnc2)nc1NCc1ccc(F)cc1 | 1 | nt | 5 | -10 | 100* | 3
O=C(COc1cc(Cl)c(Cl)cc1Cl)N1CCN(c2ccccn2)CC1 | 29 | 24 | 7 | -3 | 54* | 32
O=C(Nc1cccc2ccccc12)c1cc2c(cc1Br)OCO2 | 7 | 1 | -11 | -17 | 4 | 1
O=C(c1noc2c1CCc1ccccc1-2)N1CCc2ccccc2C1 | 23 | 30 | 36 | -13 | 21 | 7
SMILES | FXIIa inh 1536 | hK5 inh | Calpain2 inh | Furin inhibitor | Thrombin inh | FXIa inh
COC(=O)c1c(NC(=O)c2ccoc2C)sc2c1CCC2 | 21 | 0 | -79 | -12 | 0 | 4
COc1ccccc1N(C)S(=O)(=O)c1ccc(C(=O)OCC(=O)NCc2cccs2)cc1 | 7 | -2 | 45 | -22 | -4 | -2
CC(C)C(=O)NC(=S)Nc1ccc(S(=O)(=O)NC(C)(C)C)cc1 | 8 | -9 | 1 | -14 | -4 | -2
COc1ccc(S(=O)(=O)Nc2cc3c4c(oc3c3ccccc23)CC(C)(C)CC4=O)cc1 | -5 | 48* | -104 | -32 | 24 | 3
CC(C)CCNC(=O)COC(=O)c1cc(Br)c(Br)s1 | 8 | -3 | 26 | -19 | -5 | -4
CCc1cccc(C)c1NC(=O)CSc1nnc(-c2cc3cc(Br)ccc3o2)n1CC | 5 | -29 | 55* | -28 | 27 | 2
CCc1ccc(C(=O)COC(=O)c2nn(C)c(=O)c3ccccc23)cc1 | 2 | -3 | 27 | -19 | -6 | -3
Cc1ccnc(NC(=O)C2CCCN(S(=O)(=O)c3cnc[nH]3)C2)c1 (stereo not given) | -8 | 15 | 8 | -11 | 70* | -10
CC(NC(=O)c1ccc(F)cc1)c1ccc(F)cc1 (stereo not given) | 6 | -18 | 15 | -11 | -11 | 1
Cc1ccc(CNC(=O)C2COc3ccccc3O2)cc1 (stereo not given) | 10 | 2 | -11 | 5 | -4 | -3
CCCCc1[nH]c(=O)c(C#N)c2c1CCCC2 | 49* | -6 | 20 | -3 | 3 | 34
Cc1cccc(N2CCN(Cc3cn(C)nc3-c3ccccc3F)CC2)n1 | 2 | -2 | -14 | -19 | -14 | -5
OCCN1CCN(c2nc(-c3ccccc3)c3cc(Cl)ccc3n2)CC1 | 17 | -4 | -310 | -11 | 0 | 4
O=C(N/N=C/c1ccc(O)c(O)c1O)/C(=C/c1ccc([N+](=O)[O-])cc1)NC(=O)c1ccccc1 | 41* | i | -21 | -3 | 6 | 27
Cc1ccc(OCC(=O)Nc2nnn(C)n2)c(C)c1 | 43* | -17 | 18 | -26 | 4 | 28
Cc1nn(-c2ccc(Cl)cc2)c(=O)c2c(C)noc12 | 4 | -1 | -10 | -21 | -13 | -2
CCOCCCNC(=S)N1CCC(NC(=O)C23CC4CC(CC(C4)C2)C3)CC1 | 14 | 3 | 16 | -16 | 1 | -2
COc1cc(/C=C(/C#N)C(=O)c2c(C)[nH]c3ccccc23)ccc1OCC#N | 25 | 42* | -6 | 12 | 14 | 22
O=C(NCc1ccco1)c1ccc2c(c1)CCO2 | 52* | 53* | 9 | 0 | 32 | 10
N#Cc1nc(-c2cccs2)oc1NCc1ccccc1Cl | -23 | -76 | i | -29 | 0 | -9
Cc1ccc2nc(C)/c(=N\O)c(C)nc2c1 | 15 | 51* | 0 | -20 | 3 | 3
Cc1noc(C)c1COc1ccc(C(=O)OCC(=O)NC2CCCCC2C)cc1 (stereo not given) | 10 | 43* | 25 | -8 | 20 | 6
